In ChEMBL document CHEMBL2390926, “Identification of novel FLT3 kinase inhibitors” (Eur J Med Chem, 2013):
Calls of active or inactive are those of the source.

Tests used:
Assay type in all cases: cell-based
Conditions in all cases: BaF3
[1] = biological target: T1, Tyrosine-protein kinase Mer (Homo sapiens) (UniProt Q12866); experiment: Inhibition of MERTK (unknown origin) transfected in mouse Ba/F3 cells at 1 uM after 24 hrs
T1 sequence (whole entry): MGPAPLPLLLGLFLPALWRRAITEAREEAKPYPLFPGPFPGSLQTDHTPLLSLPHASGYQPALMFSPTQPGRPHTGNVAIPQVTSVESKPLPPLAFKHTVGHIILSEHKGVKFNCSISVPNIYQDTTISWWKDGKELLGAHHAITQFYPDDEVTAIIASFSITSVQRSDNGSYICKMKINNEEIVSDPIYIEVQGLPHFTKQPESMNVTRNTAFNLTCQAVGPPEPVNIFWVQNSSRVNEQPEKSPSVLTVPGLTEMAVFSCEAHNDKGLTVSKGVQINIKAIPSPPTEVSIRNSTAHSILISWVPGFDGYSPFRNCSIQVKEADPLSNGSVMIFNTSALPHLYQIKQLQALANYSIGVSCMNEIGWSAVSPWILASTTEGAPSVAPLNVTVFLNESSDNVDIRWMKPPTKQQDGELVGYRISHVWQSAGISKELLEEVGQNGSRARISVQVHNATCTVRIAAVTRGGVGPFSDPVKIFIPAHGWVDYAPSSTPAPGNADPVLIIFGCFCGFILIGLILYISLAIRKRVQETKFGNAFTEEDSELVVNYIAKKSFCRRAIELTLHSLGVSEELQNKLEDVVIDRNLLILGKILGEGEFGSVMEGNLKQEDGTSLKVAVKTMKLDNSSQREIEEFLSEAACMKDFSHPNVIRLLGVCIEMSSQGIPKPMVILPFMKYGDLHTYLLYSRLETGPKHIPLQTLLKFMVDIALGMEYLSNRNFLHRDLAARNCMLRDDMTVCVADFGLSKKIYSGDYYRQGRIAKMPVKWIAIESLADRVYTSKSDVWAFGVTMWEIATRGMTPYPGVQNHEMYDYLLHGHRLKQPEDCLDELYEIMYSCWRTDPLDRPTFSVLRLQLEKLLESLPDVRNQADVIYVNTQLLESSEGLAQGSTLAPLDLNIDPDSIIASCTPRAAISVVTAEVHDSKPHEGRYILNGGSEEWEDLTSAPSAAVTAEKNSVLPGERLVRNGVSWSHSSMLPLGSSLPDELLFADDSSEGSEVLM

[2] = biological target: Vascular endothelial growth factor receptor 3 (Homo sapiens) (UniProt P35916); experiment: Inhibition of FLT4 (unknown origin) transfected in mouse Ba/F3 cells at 1 uM after 24 hrs
Vascular endothelial growth factor receptor 3 (Homo sapiens), sequence (P35916 whole entry): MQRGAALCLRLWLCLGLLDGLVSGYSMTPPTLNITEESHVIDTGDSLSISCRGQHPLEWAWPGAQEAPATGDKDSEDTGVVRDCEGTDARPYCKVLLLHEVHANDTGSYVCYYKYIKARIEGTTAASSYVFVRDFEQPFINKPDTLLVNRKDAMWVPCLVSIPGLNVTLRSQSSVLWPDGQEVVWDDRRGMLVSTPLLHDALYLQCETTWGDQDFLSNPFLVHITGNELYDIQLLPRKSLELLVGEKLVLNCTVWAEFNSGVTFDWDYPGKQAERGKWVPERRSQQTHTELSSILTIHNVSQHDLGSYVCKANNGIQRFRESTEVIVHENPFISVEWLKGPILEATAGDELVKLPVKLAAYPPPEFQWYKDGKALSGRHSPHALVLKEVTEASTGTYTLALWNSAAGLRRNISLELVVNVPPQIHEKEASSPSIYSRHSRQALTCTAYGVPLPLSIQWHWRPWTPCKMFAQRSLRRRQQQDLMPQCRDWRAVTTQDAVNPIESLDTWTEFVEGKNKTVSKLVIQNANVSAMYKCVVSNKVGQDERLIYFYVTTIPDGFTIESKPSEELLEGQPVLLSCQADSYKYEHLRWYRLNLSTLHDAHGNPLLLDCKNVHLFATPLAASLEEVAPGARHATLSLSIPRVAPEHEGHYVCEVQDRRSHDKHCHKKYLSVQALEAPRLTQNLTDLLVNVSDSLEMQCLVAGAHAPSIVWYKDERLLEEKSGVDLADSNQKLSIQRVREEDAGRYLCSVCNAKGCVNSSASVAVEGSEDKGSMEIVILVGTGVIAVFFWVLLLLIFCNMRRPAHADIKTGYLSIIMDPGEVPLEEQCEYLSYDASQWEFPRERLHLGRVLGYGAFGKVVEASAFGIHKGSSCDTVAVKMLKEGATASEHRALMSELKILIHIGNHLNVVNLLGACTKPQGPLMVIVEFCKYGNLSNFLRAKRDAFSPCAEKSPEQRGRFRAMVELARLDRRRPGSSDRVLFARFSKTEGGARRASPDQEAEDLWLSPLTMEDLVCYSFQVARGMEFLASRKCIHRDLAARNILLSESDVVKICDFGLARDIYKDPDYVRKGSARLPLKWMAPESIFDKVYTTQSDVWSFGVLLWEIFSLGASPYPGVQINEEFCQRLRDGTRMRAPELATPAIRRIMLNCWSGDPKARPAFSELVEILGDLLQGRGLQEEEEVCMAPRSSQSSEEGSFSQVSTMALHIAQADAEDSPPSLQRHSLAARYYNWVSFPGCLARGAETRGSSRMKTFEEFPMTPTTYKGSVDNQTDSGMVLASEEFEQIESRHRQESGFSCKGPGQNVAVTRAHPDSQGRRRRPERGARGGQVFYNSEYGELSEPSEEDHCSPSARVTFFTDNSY
How it was run: (§1)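 Kinase specificity panel: each Ba/F3 line transformed with one of 24 tyrosine kinases depends on that kinase to grow. Cells were given compound at 1 or 5 µM for 24 h, with DMSO as comparator. Percentage growth was read by ATP-lite luminescence and reported as mean ± SEM.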

[3] = biological target: T2, Ephrin type-A receptor 8 (Homo sapiens) (UniProt P29322); experiment: Inhibition of EPHA8 (unknown origin) transfected in mouse Ba/F3 cells at 1 uM after 24 hrs; how it was run: as §1
T2 sequence (whole entry): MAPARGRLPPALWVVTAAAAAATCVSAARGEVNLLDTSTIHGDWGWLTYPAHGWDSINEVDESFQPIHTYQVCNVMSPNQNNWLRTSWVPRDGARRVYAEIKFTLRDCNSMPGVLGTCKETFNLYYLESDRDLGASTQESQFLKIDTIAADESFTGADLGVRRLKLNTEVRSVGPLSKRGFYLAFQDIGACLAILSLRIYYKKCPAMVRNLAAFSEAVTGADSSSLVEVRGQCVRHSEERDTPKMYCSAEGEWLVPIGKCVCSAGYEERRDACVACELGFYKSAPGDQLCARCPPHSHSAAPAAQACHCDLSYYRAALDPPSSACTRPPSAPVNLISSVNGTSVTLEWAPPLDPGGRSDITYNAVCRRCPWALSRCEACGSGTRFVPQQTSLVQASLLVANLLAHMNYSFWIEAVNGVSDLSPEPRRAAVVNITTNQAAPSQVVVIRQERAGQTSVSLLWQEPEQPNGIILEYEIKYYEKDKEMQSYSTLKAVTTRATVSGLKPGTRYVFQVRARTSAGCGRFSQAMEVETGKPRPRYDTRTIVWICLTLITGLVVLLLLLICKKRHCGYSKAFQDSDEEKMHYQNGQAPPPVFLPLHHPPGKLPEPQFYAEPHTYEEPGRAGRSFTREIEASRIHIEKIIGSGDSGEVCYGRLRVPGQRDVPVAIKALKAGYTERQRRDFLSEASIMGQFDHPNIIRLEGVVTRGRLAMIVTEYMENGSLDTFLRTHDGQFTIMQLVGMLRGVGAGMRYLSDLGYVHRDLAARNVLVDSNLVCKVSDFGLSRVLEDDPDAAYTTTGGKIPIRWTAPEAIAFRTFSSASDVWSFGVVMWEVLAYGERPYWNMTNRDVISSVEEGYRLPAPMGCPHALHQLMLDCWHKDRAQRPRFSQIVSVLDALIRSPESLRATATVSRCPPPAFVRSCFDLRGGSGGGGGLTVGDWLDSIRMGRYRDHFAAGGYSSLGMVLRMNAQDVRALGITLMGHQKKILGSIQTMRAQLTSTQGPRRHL

[4] = biological target: Ephrin type-A receptor 5 (Homo sapiens) (UniProt P54756); experiment: Inhibition of EPHA5 (unknown origin) transfected in mouse Ba/F3 cells at 1 uM after 24 hrs; how it was run: as §1
Ephrin type-A receptor 5 (Homo sapiens), sequence (P54756 whole entry): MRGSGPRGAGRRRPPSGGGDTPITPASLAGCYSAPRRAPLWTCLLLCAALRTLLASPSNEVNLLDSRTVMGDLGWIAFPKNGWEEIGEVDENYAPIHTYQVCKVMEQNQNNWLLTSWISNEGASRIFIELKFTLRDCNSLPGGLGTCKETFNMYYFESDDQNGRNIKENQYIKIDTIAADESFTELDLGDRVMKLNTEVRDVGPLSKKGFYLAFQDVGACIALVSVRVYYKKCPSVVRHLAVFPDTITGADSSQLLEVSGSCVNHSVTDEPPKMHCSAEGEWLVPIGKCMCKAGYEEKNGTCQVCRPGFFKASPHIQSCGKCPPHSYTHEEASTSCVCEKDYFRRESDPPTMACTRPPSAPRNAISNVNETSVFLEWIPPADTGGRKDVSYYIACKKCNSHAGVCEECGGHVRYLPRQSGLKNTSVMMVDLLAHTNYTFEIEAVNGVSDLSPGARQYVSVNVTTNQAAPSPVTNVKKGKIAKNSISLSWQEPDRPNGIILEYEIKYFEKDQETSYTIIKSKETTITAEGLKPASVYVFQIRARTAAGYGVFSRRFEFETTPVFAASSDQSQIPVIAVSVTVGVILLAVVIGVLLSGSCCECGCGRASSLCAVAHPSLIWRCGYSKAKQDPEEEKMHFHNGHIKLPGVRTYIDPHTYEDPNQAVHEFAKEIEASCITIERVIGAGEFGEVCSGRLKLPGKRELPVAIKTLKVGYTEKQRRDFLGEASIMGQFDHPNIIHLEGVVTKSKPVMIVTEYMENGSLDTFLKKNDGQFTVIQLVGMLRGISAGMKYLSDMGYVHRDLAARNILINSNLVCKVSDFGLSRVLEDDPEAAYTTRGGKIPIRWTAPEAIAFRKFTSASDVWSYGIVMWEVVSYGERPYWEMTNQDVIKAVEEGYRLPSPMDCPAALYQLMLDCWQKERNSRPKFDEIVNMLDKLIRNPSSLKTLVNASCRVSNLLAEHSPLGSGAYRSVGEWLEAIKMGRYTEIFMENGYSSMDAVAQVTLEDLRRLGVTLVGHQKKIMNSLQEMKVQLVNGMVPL

[5] = biological target: Epidermal growth factor receptor (Homo sapiens) (UniProt P00533); experiment: Inhibition of EGFR (unknown origin) transfected in mouse Ba/F3 cells at 1 uM after 24 hrs; how it was run: as §1
Epidermal growth factor receptor (Homo sapiens), sequence (P00533 whole entry): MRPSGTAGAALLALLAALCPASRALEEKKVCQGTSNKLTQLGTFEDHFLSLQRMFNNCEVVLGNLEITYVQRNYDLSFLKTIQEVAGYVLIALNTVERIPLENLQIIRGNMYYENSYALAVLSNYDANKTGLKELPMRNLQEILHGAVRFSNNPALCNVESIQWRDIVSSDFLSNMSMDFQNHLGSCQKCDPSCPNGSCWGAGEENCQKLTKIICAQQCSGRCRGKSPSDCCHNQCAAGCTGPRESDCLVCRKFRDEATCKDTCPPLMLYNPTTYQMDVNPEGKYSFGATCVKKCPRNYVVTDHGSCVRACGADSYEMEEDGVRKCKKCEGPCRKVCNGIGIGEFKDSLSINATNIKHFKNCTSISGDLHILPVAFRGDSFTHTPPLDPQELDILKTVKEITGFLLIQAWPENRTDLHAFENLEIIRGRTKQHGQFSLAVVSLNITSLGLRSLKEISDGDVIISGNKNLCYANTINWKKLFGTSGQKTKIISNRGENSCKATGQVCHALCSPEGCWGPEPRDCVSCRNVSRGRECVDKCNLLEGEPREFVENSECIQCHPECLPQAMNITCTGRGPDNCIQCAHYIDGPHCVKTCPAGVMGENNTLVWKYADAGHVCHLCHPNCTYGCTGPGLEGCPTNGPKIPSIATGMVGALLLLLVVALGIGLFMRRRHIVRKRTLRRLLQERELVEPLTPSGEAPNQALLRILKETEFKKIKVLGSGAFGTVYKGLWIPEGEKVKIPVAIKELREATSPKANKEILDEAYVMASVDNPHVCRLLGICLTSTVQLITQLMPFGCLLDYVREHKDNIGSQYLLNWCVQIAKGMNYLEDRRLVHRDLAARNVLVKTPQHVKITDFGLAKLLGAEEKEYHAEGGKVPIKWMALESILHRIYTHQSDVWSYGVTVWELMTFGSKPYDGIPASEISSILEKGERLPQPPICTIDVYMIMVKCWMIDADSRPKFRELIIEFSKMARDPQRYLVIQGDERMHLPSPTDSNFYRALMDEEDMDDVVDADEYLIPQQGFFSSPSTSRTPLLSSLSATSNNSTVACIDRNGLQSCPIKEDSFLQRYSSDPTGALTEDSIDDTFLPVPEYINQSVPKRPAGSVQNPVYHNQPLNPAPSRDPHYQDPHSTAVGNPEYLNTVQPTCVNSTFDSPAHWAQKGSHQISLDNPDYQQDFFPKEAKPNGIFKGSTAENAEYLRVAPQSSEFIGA

Measured: inhibition

Cc1cccc(C(=O)Nc2cc(-c3ccc(F)cc3)n[nH]2)c1
inactive: [1] | [2] | [3] | [4] | [5]

COc1ccc(C(=O)Nc2cc(-c3ccccc3)[nH]n2)cc1
inactive: [1] | [2] | [3] | [4] | [5]

Cc1ccc(-c2cc(NC(=O)c3ccc(F)cc3)[nH]n2)cc1
inactive: [1] | [2] | [3] | [4] | [5]
